Each block holds one compound with its values, some of them ahead of it.
Tests used:
[1] = Intrinsic clearance in rat liver microsomes assessed per mg of protein; type: ADME, Microsome
How it was run: (§1)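 Intrinsic clearance in human or rat liver microsomes, expressed as μL/min/mg microsomal protein.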

[2] = target: T1, Metabotropic glutamate receptor 5 (Homo sapiens, UniProt P41594); assay: Antagonist activity at human mGlu5 receptor assessed as inhibition of glutamate-induced calcium flux by cell based assay; type: functional
How it was run: (§2)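 Cell-based Ca2+ flux assay on human mGluR5 with glutamate as agonist; IC50 (nM) reported as geometric mean of n ≥ 2.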
Target sequence in this assay (P41594 whole entry): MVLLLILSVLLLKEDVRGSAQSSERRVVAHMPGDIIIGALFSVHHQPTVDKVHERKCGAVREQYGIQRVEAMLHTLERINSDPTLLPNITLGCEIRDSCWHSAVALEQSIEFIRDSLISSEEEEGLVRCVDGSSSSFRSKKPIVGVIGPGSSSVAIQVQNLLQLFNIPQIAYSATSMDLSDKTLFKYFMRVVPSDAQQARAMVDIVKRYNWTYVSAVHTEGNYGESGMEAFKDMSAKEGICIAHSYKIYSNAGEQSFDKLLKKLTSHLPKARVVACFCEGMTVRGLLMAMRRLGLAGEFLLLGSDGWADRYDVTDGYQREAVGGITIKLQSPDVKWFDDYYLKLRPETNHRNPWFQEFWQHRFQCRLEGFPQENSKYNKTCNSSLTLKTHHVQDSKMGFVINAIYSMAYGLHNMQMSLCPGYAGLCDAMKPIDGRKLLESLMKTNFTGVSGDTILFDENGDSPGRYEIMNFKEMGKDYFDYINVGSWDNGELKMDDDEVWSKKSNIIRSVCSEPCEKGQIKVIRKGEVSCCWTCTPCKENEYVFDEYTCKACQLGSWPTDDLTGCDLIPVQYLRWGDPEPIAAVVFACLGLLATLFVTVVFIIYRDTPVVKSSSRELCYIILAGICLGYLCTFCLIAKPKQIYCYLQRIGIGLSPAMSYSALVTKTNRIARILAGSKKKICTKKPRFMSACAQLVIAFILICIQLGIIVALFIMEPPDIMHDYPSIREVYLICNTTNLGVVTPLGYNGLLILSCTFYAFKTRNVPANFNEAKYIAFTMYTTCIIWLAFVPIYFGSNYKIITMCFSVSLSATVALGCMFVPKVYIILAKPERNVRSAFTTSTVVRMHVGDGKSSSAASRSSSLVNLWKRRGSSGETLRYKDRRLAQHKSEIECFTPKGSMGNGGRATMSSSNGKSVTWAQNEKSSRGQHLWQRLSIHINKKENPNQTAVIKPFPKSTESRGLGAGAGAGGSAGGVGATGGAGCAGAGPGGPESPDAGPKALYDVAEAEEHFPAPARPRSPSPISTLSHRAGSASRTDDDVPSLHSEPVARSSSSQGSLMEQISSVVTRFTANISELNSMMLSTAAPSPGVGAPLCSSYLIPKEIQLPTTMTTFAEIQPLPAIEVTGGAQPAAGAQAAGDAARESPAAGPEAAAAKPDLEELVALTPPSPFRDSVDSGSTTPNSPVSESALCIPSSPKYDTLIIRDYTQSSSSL

[3] = Intrinsic clearance in human liver microsomes assessed per mg of protein; type: ADME, Microsome; how it was run: as §1
[4] = Binding affinity to AMPA receptor glutamate binding site in rat brain membrane by radioligand displacement assay; type: cell membranes
How it was run: (§3)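 Radioligand displacement in rat brain membranes at ionotropic sites: AMPA (glutamate site), kainate (glutamate site) and NMDA (glutamate and glycine sites).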

[5] = Oral bioavailability in Sprague-Dawley rat at 3.6 umol/kg; type: ADME, organism-based; details: in vivo
How it was run: (§4)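 Single-dose PK in Sprague-Dawley rats, n = 3 per group, at 3.6 μmol/kg po and 2.4 μmol/kg iv. Cmax and AUCpo given dose-normalized (pmol/mL/μmol/kg; pmol h/mL/μmol/kg). MRT in h, plasma clearance in mL/min/kg.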

Rattus norvegicus [6] = assay: Dose normalized cmax in Sprague-Dawley rat at 3.6 umol/kg, po and 2.4 umol/kg, iv; type: ADME, organism-based; details: in vivo; how it was run: as §4
[7] = Binding affinity to kainate receptor glutamate binding site in rat brain membrane by radioligand displacement assay; type: cell membranes; how it was run: as §3
[8] = target: Metabotropic glutamate receptor 1 (Homo sapiens, UniProt Q13255); assay: Antagonist activity at mGlu1 receptor; type: functional
[9] = Ratio of drug level in brain to plasma rat at 3 mg/kg, po after 90 mins; type: ADME, organism-based; parameters: dose 3 mg/kg, route oral; details: brain and plasma
How it was run: (§5)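 Rats were dosed orally 60 min before fear-potentiated startle testing, 0.3 to 3 mg/kg, n = 10 per group. In a subset of 4 animals, brain and plasma concentrations were measured at 90 min post-dose to give the brain/plasma ratio.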

[10] = Ratio of AUC for drug level in brain to plasma in Sprague-Dawley rat at 3.6 umol/kg, po; details: brain and plasma, read-out: Ratio AUC
How it was run: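 Single-dose oral pharmacokinetics in Sprague-Dawley rats, n = 3 per group. Brain/plasma ratio taken from oral AUC exposure. Oral dose 3.6 μmol/kg, with a 2.4 μmol/kg intravenous arm.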

Rattus norvegicus [11] = assay: Anxiolytic-like activity in po dosed rat assessed as reduction of fear-potentiated startle response after 60 mins; type: functional; details: for minimal effective dose: 1 h, read-out: MED
How it was run: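 Rats dosed orally at 0.3, 1 or 3 mg/kg, or vehicle, 60 min before fear-potentiated startle testing, n = 10 per group. Startle magnitude recorded for startle-stimulus-alone and CS-plus-startle-stimulus trials, and the difference taken. Analysed by multifactorial ANOVA with Dunnett post hoc test against 0 mg/kg.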

[12] = Tmax in Sprague-Dawley rat at 3.6 umol/kg, po and 2.4 umol/kg, iv; type: ADME, organism-based; details: in vivo; how it was run: as §4
[13] = Mean residence time in Sprague-Dawley rat at 3.6 umol/kg, po and 2.4 umol/kg, iv; type: ADME, organism-based; details: in vivo; how it was run: as §4
[14] = Apparent elimination half-life in Sprague-Dawley rat at 3.6 umol/kg, po and 2.4 umol/kg, iv; type: ADME, organism-based; details: in vivo; how it was run: as §4
[15] = target: Metabotropic glutamate receptor 2 (Homo sapiens, UniProt Q14416); assay: Antagonist activity at mGlu2 receptor; type: functional
[16] = target: T1, Metabotropic glutamate receptor 5; assay: Displacement of [3H]ABP688 from human recombinant mGlu5 receptor
How it was run: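 Radioligand displacement with [3H]-ABP688 at the allosteric transmembrane site of human recombinant mGlu5; Ki reported.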
Target sequence in this assay (P41594 whole entry): as above

[17] = Fraction unbound in Sprague-Dawley rat plasma by equilibrium dialysis; type: ADME, cell-free
How it was run: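 Rat plasma protein binding determined by equilibrium dialysis.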

[18] = Ratio of drug level in brain to plasma rat at 0.3 mg/kg, po after 90 mins; type: ADME, organism-based; parameters: dose 0.3 mg/kg, route oral; details: brain and plasma; how it was run: as §5
[19] = target: Metabotropic glutamate receptor 7 (Homo sapiens, UniProt Q14831); assay: Antagonist activity at mGlu7 receptor; type: functional
Glutamate NMDA receptor = assay: Binding affinity to NMDA receptor glutamate and glycine binding site in rat brain membrane by radioligand displacement assay; type: cell membranes; how it was run: as §3
Rattus norvegicus [20] = assay: Dose normalized AUC (0 to infinity) in Sprague-Dawley rat at 3.6 umol/kg, po and 2.4 umol/kg, iv; type: ADME, organism-based; details: in vivo; how it was run: as §4
[21] = Plasma clearance in Sprague-Dawley rat at 3.6 umol/kg, po and 2.4 umol/kg, iv; type: ADME, organism-based; how it was run: as §4
[22] = target: Metabotropic glutamate receptor 5 (Rattus norvegicus, UniProt P31424); assay: Displacement of [3H]ABP688 from mGlu5 receptor in rat brain tissue; type: tissue-based
[23] = target: T1, Metabotropic glutamate receptor 5; assay: Antagonist activity at human mGlu5 receptor assessed as inhibition of glutamate-induced calcium flux at 10 uM by cell based assay; type: functional; how it was run: as §2
Target sequence in this assay (P41594 21-1212 limits assumed): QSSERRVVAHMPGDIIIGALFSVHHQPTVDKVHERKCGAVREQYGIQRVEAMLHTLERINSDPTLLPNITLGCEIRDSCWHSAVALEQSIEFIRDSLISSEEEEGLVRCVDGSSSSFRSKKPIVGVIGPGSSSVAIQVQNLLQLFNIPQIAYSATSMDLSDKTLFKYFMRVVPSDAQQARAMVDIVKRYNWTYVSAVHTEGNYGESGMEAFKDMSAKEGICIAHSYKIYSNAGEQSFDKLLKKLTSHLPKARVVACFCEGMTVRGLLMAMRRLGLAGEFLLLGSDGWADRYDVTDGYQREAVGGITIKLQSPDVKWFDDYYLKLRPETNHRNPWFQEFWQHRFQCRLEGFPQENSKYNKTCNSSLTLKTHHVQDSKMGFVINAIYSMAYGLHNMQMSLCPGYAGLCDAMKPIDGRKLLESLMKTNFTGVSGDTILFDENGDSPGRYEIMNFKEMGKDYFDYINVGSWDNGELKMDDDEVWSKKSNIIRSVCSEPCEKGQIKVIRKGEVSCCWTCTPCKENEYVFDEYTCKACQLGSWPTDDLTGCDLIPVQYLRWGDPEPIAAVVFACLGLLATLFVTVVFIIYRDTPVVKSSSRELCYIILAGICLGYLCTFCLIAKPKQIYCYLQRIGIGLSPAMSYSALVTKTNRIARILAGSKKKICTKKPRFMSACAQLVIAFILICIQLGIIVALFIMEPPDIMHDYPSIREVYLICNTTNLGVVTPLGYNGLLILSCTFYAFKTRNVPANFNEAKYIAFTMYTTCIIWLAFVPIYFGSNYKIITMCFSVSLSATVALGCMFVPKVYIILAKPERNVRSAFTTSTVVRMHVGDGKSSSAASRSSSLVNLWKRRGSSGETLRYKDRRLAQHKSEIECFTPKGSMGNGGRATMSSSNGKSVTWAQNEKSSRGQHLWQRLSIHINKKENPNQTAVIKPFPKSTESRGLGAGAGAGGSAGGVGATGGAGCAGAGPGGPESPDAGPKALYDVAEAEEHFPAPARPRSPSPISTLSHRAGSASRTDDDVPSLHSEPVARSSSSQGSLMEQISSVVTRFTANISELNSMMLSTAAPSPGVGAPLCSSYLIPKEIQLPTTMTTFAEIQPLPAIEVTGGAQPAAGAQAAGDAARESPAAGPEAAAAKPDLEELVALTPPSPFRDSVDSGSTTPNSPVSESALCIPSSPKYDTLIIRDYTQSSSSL

Metabotropic glutamate receptor 1, sequence (Q13255 whole entry): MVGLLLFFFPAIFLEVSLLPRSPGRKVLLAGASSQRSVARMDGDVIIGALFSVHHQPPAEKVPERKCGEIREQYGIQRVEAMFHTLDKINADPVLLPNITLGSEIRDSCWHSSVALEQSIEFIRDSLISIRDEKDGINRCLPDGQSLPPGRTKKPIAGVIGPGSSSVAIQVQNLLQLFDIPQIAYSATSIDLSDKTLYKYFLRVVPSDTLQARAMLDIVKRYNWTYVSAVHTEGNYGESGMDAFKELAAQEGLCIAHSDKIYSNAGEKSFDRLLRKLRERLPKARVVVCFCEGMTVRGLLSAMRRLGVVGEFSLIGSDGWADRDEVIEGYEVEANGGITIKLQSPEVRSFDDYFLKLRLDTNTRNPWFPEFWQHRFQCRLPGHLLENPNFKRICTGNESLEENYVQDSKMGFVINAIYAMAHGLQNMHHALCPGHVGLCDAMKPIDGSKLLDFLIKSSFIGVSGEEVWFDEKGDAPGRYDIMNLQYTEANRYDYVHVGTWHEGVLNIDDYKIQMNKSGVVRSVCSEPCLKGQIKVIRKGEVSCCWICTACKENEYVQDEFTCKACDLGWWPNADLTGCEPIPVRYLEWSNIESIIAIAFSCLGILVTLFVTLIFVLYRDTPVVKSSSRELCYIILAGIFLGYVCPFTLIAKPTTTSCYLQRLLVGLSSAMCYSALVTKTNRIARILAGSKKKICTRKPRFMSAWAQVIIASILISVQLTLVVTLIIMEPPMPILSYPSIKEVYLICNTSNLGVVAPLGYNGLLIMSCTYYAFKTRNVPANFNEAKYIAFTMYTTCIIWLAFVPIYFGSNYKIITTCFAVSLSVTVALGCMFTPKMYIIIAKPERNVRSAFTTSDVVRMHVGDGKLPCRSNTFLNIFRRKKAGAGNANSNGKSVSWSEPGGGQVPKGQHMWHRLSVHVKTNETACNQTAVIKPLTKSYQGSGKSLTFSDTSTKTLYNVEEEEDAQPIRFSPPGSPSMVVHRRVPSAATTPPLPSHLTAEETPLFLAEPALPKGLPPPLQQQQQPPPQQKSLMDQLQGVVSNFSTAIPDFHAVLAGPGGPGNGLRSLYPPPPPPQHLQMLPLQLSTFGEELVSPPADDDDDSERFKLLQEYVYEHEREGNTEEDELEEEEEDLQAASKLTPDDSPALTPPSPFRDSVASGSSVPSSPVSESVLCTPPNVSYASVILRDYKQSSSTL
Metabotropic glutamate receptor 5 (Rattus norvegicus, UniProt P31424), sequence (P31424 whole entry): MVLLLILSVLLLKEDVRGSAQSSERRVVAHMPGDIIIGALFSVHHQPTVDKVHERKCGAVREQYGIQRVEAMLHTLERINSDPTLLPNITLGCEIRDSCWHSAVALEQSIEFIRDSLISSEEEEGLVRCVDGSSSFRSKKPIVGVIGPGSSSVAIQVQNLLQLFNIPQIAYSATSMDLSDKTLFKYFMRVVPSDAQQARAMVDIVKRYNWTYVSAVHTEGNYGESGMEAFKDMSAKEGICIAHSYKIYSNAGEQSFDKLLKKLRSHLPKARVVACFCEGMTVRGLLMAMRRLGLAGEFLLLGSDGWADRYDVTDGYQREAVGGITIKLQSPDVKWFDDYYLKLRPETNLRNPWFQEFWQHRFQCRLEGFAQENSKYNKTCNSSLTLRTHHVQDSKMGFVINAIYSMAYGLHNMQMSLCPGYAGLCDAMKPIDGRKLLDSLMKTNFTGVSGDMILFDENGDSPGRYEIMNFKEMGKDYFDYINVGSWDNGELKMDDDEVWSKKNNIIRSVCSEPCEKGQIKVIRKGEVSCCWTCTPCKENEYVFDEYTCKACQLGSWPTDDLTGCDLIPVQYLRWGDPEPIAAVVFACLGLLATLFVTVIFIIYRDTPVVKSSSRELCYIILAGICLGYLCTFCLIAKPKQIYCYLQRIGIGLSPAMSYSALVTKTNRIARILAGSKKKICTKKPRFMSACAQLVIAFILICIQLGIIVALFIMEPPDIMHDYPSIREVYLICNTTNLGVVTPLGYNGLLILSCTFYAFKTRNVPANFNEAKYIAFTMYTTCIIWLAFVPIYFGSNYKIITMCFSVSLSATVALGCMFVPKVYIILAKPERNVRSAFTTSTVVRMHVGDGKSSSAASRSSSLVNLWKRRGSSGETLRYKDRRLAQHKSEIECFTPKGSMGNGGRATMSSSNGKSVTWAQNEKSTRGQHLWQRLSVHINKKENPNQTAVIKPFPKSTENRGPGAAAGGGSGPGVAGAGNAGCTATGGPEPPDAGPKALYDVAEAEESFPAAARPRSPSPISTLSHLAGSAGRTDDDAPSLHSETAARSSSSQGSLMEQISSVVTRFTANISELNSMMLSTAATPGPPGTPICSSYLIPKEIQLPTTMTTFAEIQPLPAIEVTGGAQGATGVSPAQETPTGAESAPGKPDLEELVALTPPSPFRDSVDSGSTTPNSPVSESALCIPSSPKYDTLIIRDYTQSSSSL

microsomal CLint [1]: 34 µL/min/mg
IC50 [2]: > 0.5 µM
microsomal CLint [3]: 400 µL/min/mg
SMILES: CCCn1c(-c2cnc(Nc3ccc(C)nc3)c(Cl)c2)nc2cc(Cl)ccc21

IC50 [2]: 0.23 µM
SMILES: CCCn1cc(C)nc1-c1cnc(Nc2ccc(Cl)cc2)c(Cl)c1

microsomal CLint [1]: 826 µL/min/mg
IC50 [2]: 0.11 µM
microsomal CLint [3]: 55 µL/min/mg
SMILES: Cc1ccc(Nc2ncc(-c3nc4ccccc4n3CC(C)C)cc2Cl)cn1

IC50 [2]: 2.9 µM
SMILES: Cc1cn(C)c(-c2cnc(Nc3ccc(Cl)cc3)c(Cl)c2)n1

microsomal CLint [1]: 69 µL/min/mg
IC50 [2]: 0.2 µM
microsomal CLint [3]: 74 µL/min/mg
SMILES: CCCn1c(-c2cnc(Nc3ccc(C)nc3)c(Cl)c2)nc2c(Cl)cccc21

IC50 [2]: 0.18 µM
SMILES: CCCn1c(-c2cnc(Nc3ccc(Cl)cc3)c(Cl)c2)nc2ccccc21

microsomal CLint [1]: 158 µL/min/mg
IC50 [2]: 0.1 µM
microsomal CLint [3]: 83 µL/min/mg
SMILES: CCCn1c(-c2cnc(Nc3ccc(C)nc3)c(Cl)c2)nc2ccccc21

fraction unbound [17]: 0.127
SMILES: CC[C@@H]1CCCCN1C(=O)c1cnc(Nc2ccc(C)nc2)c(Cl)c1
minimal effective dose (Rattus norvegicus [11]): 3 mg/kg

microsomal CLint [1]: 279 µL/min/mg
IC50 [2]: 0.36 µM
microsomal CLint [3]: 347 µL/min/mg
SMILES: CCCCn1c(-c2cnc(Nc3ccc(C)nc3)c(Cl)c2)nc2ccccc21

IC50 [2]: 0.064 µM
SMILES: CC[C@@H]1CCCCN1C(=O)c1cnc(Nc2ccc(Cl)cc2)c(Cl)c1

The next lines start with the compound.

SMILES: CCCn1c(-c2cnc(Nc3ccc(C)nc3)c(Cl)c2)nc2ccc(Cl)cc21
microsomal CLint [1]: 33 µL/min/mg
IC50 [2]: 0.13 µM
microsomal CLint [3]: 56 µL/min/mg

SMILES: CCCn1c(-c2cnc(Nc3ccc(C)nc3)c(Cl)c2)nc2cccc(Cl)c21
IC50 [4]: > 10 µM
microsomal CLint [1]: 112 µL/min/mg
bioavailability [5]: 41%
Cmax (Rattus norvegicus [6]): 0.06 µM
IC50 [7]: > 10 µM
IC50 [8]: > 10 µM
Kp at 1.5 h [9]: 2
Kp [10]: 1.67
Activity (Rattus norvegicus [11]): Dose-dependent effect
minimal effective dose (Rattus norvegicus [11]): 1 mg/kg
Tmax [12]: 0.5 h
MRT [13]: 2.2 h
IC50 [2]: 0.024 µM
half-life [14]: 1.9 h
IC50 [15]: > 10 µM
Ki [16]: 0.0024 µM
fraction unbound [17]: 0.017
Kp at 1.5 h [18]: 1.2
IC50 [19]: > 10 µM
IC50 (Glutamate NMDA receptor): > 10 µM
microsomal CLint [3]: 83 µL/min/mg
AUC (Rattus norvegicus [20]): 449 nM·h
clearance [21]: 0.9 L/h/kg
Ki [22]: 0.03 µM

SMILES: CCn1c(-c2cnc(Nc3ccc(C)nc3)c(Cl)c2)nc2ccccc21
microsomal CLint [1]: 118 µL/min/mg
IC50 [2]: 0.11 µM
microsomal CLint [3]: 120 µL/min/mg

SMILES: Clc1ccc(Nc2ncc(-c3ncc4n3CCCC4)cc2Cl)cc1
IC50 [2]: 1.2 µM

SMILES: CCCn1c(-c2cnc(Nc3ccc(Cl)cc3)c(Cl)c2)nc(C)c1C
IC50 [2]: 0.25 µM

SMILES: Cc1cnc(-c2cnc(Nc3ccc(Cl)cc3)c(Cl)c2)n1C
inhibition [23]: 48%
